Measured values published in ChEMBL document CHEMBL1125745, “Unsaturated and carbocyclic nucleoside analogues: synthesis, antitumor, and antiviral activity” (J Med Chem, 1991).

Assays:
L1210 [1] = assay: Inhibitory activity against murine leukemia L1210 cells; format: functional, cell-based; settings: Mus musculus
[2] = Cytotoxicity was evaluated against low malignancy line at 500 ug/disk.; format: functional
Summary of the method: (§1)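 Disk zone assay: analogue dilutions on 6.5 mm paper disks were placed on dishes with a 0.8% agar bottom layer and a 0.44% soft-agar top layer of tumor cells (≤1 × 10^5/plate) in Fishers-CMRL-1066 with 12% horse serum. Plates were incubated 6-10 days and the inhibition zone was measured by microscope; 200 zone units = 6 mm.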

L1210 [3] = assay: Compound were evaluated for inhibition of macromolecular synthesis in murine leukemia L1210 cells at 1 hour against DNA.; format: functional, Mus musculus; parameters: scale not given: the % may be the effect or the level left
L1210 [4] = assay: Cytotoxicity was evaluated against L1210 leukemia cell line at 500 ug/disk.; format: functional, Mus musculus; summary of the method: as §1
L1210 [5] = assay: Compound were evaluated for inhibition of macromolecular synthesis in murine leukemia L1210 cells at 4 hour against DNA.; format: functional, Mus musculus; parameters: scale not given: the % may be the effect or the level left
L1210 [6] = assay: Compound were evaluated for inhibition of macromolecular synthesis in murine leukemia L1210 cells at 1 hour against Protein; format: functional, Mus musculus; parameters: scale not given: the % may be the effect or the level left
L1210 [7] = assay: Compound were evaluated for inhibition of macromolecular synthesis in murine leukemia L1210 cells at 1 hour against RNA.; format: functional, Mus musculus; parameters: scale not given: the % may be the effect or the level left
L1210 [8] = assay: Compound were evaluated for inhibition of macromolecular synthesis in murine leukemia L1210 cells at 4 hour against Protein; format: functional, Mus musculus; parameters: scale not given: the % may be the effect or the level left
L1210 [9] = assay: Compound were evaluated for inhibition of macromolecular synthesis in murine leukemia L1210 cells at 4 hour against RNA.; format: functional, Mus musculus; parameters: scale not given: the % may be the effect or the level left
MC-38 [10] = assay: Cytotoxicity was evaluated against C38 solid tumor of mouse at 500 ug/disk.; format: functional; parameters: unit not given beside the values; summary of the method: as §1
Mus musculus [11] = organism: Mus musculus; assay: Concentration that reduces Rauscher murine leukemia virus titer by 50%; format: functional, organism-based
Summary of the method: (§2)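 SC-1 cells (1 × 10^4/well) were pretreated with polybrene, infected 2 h at 37 °C with F-MuLV or R-MuLV in EMEM-5 with 8 µg/mL polybrene, washed, and refed with analogue for 72 h. They were then UV-irradiated and overlaid with XC cells (2 × 10^5) for 48 h, fixed and stained with crystal violet. Multinucleated cells were counted and EC50 was taken by linear regression versus untreated cultures.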

[12] = Selectivity index which is the ratio of IC50 to EC50 of R-MuLV.; format: functional
Mus musculus [13] = organism: Mus musculus; assay: Cytotoxicity was evaluated; format: functional
Summary of the method: (§3)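 SC-1 cells (1 × 10^4 cells/mL) were seeded, incubated overnight at 37 °C, refed with EMEM-10 and given diluted analogue in triplicate for 72 h at 37 °C. Cells were trypsinized and counted in a Coulter counter. The mean of three wells gave percent of control count, and IC50 was calculated by linear regression.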

Mus musculus [14] = organism: Mus musculus; assay: Concentration that reduces Friend murine leukemia virus titer by 50%; format: functional, organism-based; summary of the method: as §2
L1210 [15] = assay: Cytotoxicity was evaluated against L1210 leukemia cell line at 250 ug/disk.; format: functional, Mus musculus; summary of the method: as §1
PO3 [16] = assay: Cytotoxicity was evaluated against PO3 cell line at 250 ug/disk.; format: functional, Mus musculus; summary of the method: as §1
[17] = Cytotoxicity was evaluated against low malignancy line at 250 ug/disk.; format: functional; summary of the method: as §1
[18] = Selectivity index is the ratio of IC50 to EC50 of F-MuLV.; format: functional
PO3 [19] = assay: Cytotoxicity was evaluated against PO3 cell line at 1000 ug/disk.
Homo sapiens [20] = organism: Homo sapiens; assay: Cytotoxicity was evaluated against H125 human solid tumor at 500 ug/disk.; format: functional; summary of the method: as §1
Homo sapiens [21] = organism: Homo sapiens; assay: Cytotoxicity was evaluated against C116 human solid tumor at 1.5 ug/disk.; format: functional; summary of the method: as §1
[22] = Cytotoxicity was evaluated against low malignancy line at 1.5 ug/disk.; format: functional; summary of the method: as §1
Homo sapiens [23] = organism: Homo sapiens; assay: Cytotoxicity was evaluated against PO1 human solid tumor at 1.5 ug/disk.; format: functional; summary of the method: as §1
PO3 [24] = assay: Cytotoxicity was evaluated against PO3 cell line at 1.5 ug/disk.; format: functional, Mus musculus; summary of the method: as §1
[25] = Cytotoxicity was evaluated against CO9 solid tumor of mouse at 1.5 ug/disk.; format: functional; summary of the method: as §1
MC-38 [26] = assay: Cytotoxicity was evaluated against C38 solid tumor of mouse at 1.5 ug/disk.; format: functional; summary of the method: as §1
Homo sapiens [27] = organism: Homo sapiens; assay: Cytotoxicity was evaluated against H125 human solid tumor at 1.5 ug/disk.; format: functional; summary of the method: as §1
Mus musculus [28] = organism: Mus musculus; assay: Cytotoxicity was evaluated and represented as IC50.; format: functional; summary of the method: as §3
Mus musculus [29] = organism: Mus musculus; assay: (§4) Inhibition of incorporation of labeled precursor into macromolecules of noninfected SC-1 cells with the compound at a concentration 100 uM determined against thymidine; format: functional
Summary of the method: (§5)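 Noninfected SC-1 cells were incubated with analogue as in the cytotoxicity setup, and [3H]thymidine, [3H]uridine or [3H]leucine was added. After 4 h, wells were washed with ice-cold PBS and cells were lysed in 1% SDS, 0.01 M EDTA, 0.01 M Tris pH 7.7. Lysates were dried on glass-fiber filters, and label is expressed as percent of incorporation in untreated cells.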

Mus musculus [30] = organism: Mus musculus; assay: (§6) Inhibition of incorporation of labeled precursor into macromolecules of noninfected SC-1 cells with the compound at a concentration 300 uM determined against leucine.; format: functional
Summary of the method: (§7)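 SC-1 cells seeded in 24-well trays at 1 × 10^4 cells/mL, incubated overnight at 37 °C, then exposed to analogue for 72 h at 37 °C. Labeled thymidine (2.5 µCi), [3H-5,6]uridine or [3H-4,5]leucine was added. After 4 h, cells were washed with cold PBS, lysed in 1% SDS/0.01 M EDTA/0.01 M Tris pH 7.7, and lysates were dried on GF/B filters. Result given as % of untreated incorporation.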

Mus musculus [31] = organism: Mus musculus; assay: (§8) Inhibition of incorporation of labeled precursor into macromolecules of noninfected SC-1 cells with the compound at a concentration 300 uM determined against uridine.; format: functional; summary of the method: as §7
Mus musculus [32] = organism: Mus musculus; assay: (§9) Inhibition of incorporation of labeled precursor into macromolecules of noninfected SC-1 cells with the compound at a concentration 100 uM determined against leucine.; format: functional; summary of the method: as §5
Mus musculus [33] = organism: Mus musculus; assay: (§10) Inhibition of incorporation of labeled precursor into macromolecules of noninfected SC-1 cells with the compound at a concentration 100 uM determined against uridine.; format: functional; summary of the method: as §5
Mus musculus [34] = organism: Mus musculus; assay: (§11) Inhibition of incorporation of labeled precursor into macromolecules of noninfected SC-1 cells with the compound at a concentration 300 uM determined against thymidine; format: functional; summary of the method: as §7
[35] = as §4; format: functional; summary of the method: as §5
[36] = as §6; format: functional; summary of the method: as §7
[37] = as §8; format: functional; summary of the method: as §7
[38] = as §9; format: functional; summary of the method: as §5
[39] = as §10; format: functional; summary of the method: as §5
[40] = as §11; format: functional; summary of the method: as §7
L1210 [41] = assay: Cytotoxicity was evaluated against L1210 leukemia cell line at 1000 ug/disk.; format: functional, Mus musculus; summary of the method: as §1
Homo sapiens [42] = organism: Homo sapiens; assay: Cytotoxicity was evaluated against C116 human solid tumor at 1000 ug/disk.; format: functional; summary of the method: as §1
PO3 [43] = assay: Cytotoxicity was evaluated against PO3 cell line at 1000 ug/disk.; format: functional, Mus musculus; summary of the method: as §1
MC-38 [44] = assay: Cytotoxicity was evaluated against C38 solid tumor of mouse at 1000 ug/disk.; format: functional; summary of the method: as §1
[45] = Cytotoxicity was evaluated against low malignancy line at 1000 ug/disk.; format: functional; summary of the method: as §1

## Nc1ncnc2c1ncn2C/C=C\CCl
L1210 [1]
  IC50: 22 µM
[2]
  Cytotoxicity: 200
L1210 [3]
  Control: 80%
L1210 [4]
  Cytotoxicity: 220
L1210 [5]
  Control: 68%
L1210 [6]
  Control: 99%
L1210 [7]
  Control: 98%
L1210 [8]
  Control: 60%
L1210 [9]
  Control: 73%
MC-38 [10]
  Cytotoxicity: 280

## Nc1ccn(CC#CCO)c(=O)n1
L1210 [1]
  IC50: > 550 µM

## Nc1ncnc2c1ncn2C/C=C\CO
L1210 [1]
  IC50: 490 µM
Mus musculus [11]
  EC50: 124 µM
[12]
  SI: > 2.4
Mus musculus [13]
  IC50: > 300 µM
Mus musculus [14]
  EC50: 175 µM
L1210 [15]
  Cytotoxicity: 200
PO3 [16]
  Cytotoxicity: 260
[17]
  Cytotoxicity: 240
[18]
  SI: > 1.7

## Nc1ncnc2c1ncn2CC#CCCl
L1210 [1]
  IC50: 90 µM
[2]
  Cytotoxicity: 950
L1210 [4]
  Cytotoxicity: 930
PO3 [19]
  Cytotoxicity: 520
Homo sapiens [20]
  Cytotoxicity: 900
MC-38 [10]
  Cytotoxicity: 950

## Nc1ccn(C/C=C\CO)c(=O)n1
L1210 [1]
  IC50: > 1000 µM

## Cc1cn(C=C=CCO)c(=O)[nH]c1=O
L1210 [1]
  IC50: 100 µM

## Nc1ncnc2c1ncn2/C=C\CCO
L1210 [1]
  IC50: 200 µM
Mus musculus [11]
  EC50: 160 µM
[12]
  SI: > 1.9
Mus musculus [13]
  IC50: > 300 µM
Mus musculus [14]
  EC50: 194 µM
[18]
  SI: > 1.6

## Nc1ncnc2c1ncn2C/C=C/CCl
L1210 [1]
  IC50: 45 µM
[2]
  Cytotoxicity: 400
L1210 [4]
  Cytotoxicity: 630
MC-38 [10]
  Cytotoxicity: 600

## Nc1ncnc2c1ncn2[C@H]1CC[C@@H](CO)O1
Mus musculus [11]
  EC50: 2.6 µM
[12]
  SI: 32.2
Mus musculus [13]
  IC50: 83.8 µM
Mus musculus [14]
  EC50: 1 µM
[18]
  SI: 83.8

## Nc1ncnc2c1ncn2[C@@H]1C=C(CO)[C@@H](O)[C@H]1O [NEOPLANOCIN A]
Homo sapiens [21]
  Cytotoxicity: 340
[22]
  Cytotoxicity: 100
Homo sapiens [23]
  Cytotoxicity: 0
PO3 [24]
  Cytotoxicity: 80
[25]
  Cytotoxicity: 40
MC-38 [26]
  Cytotoxicity: 0
Homo sapiens [27]
  Cytotoxicity: 400

## Nc1ncnc2c1ncn2C/C=C/CO
L1210 [1]
  IC50: 125 µM

## Nc1ncnc2c1ncn2CCCCCl
L1210 [1]
  IC50: > 440 µM

## O=C(O)P(=O)(O)O [FOSCARNET]
Mus musculus [11]
  EC50: 42.8 µM
[12]
  SI: 23.4
Mus musculus [14]
  EC50: 110 µM
[18]
  SI: 9.1
Mus musculus [28]
  IC50: 1000 µM

## Nc1nc(O)c2ncn(C3C=CCO3)c2n1 (stereo unspecified)
L1210 [1]
  IC50: > 350 µM

## Nc1nc(O)c2ncn(C=C=CCO)c2n1
L1210 [1]
  IC50: > 350 µM

## Nc1ncnc2c1ncn2CC#CCO
Mus musculus [29]
  Precursor inhibition: 60%
L1210 [1]
  IC50: 490 µM
Mus musculus [11]
  EC50: 156 µM
Mus musculus [30]
  Precursor inhibition: 75%
[12]
  SI: 2.6
Mus musculus [31]
  Precursor inhibition: 66%
Mus musculus [32]
  Precursor inhibition: 88%
Mus musculus [14]
  EC50: 245 µM
Mus musculus [33]
  Precursor inhibition: 67%
[18]
  SI: 1.7
Mus musculus [28]
  IC50: 407 µM
Mus musculus [34]
  Precursor inhibition: 36%

## NC1=NC(Cl)c2c(ncn2CC#CCCl)N1 (stereo unspecified)
L1210 [1]
  IC50: 39 µM

## NC1=NC(Cl)c2c(ncn2C/C=C/CCl)N1 (stereo unspecified)
L1210 [1]
  IC50: 39 µM
[2]
  Cytotoxicity: 600
L1210 [4]
  Cytotoxicity: 800
MC-38 [10]
  Cytotoxicity: 700

## Nc1ncnc2c1ncn2C=C=CCO
[35]
  Precursor inhibition: 80%
L1210 [1]
  IC50: 150 µM
Mus musculus [11]
  EC50: 87.3 µM
[36]
  Precursor inhibition: 79%
[12]
  SI: 1.9
[37]
  Precursor inhibition: 105%
Mus musculus [13]
  IC50: 168 µM
[38]
  Precursor inhibition: 94%
Mus musculus [14]
  EC50: 124 µM
[39]
  Precursor inhibition: 107%
PO3 [19]
  Cytotoxicity: 0
[18]
  SI: 1.4
[40]
  Precursor inhibition: 46%
L1210 [41]
  Cytotoxicity: 160

## Nc1ncnc2c1ncn2C1C=CCO1 (stereo unspecified)
Homo sapiens [42]
  Cytotoxicity: 460
L1210 [1]
  IC50: > 500 µM
PO3 [43]
  Cytotoxicity: 320
MC-38 [44]
  Cytotoxicity: 400
[45]
  Cytotoxicity: 500
L1210 [41]
  Cytotoxicity: 520
